How the values were obtained:
[1] = Cytotoxicity against human MRC5 SV2 cells assessed as reduction in cell viability incubated for 72 hrs by resazurin dye based fluorimetric assay; settings: MRC-5 SV2, 72 h
Summary of the method: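 MRC-5 SV2 fibroblasts grown in Earl's MEM with 5% FBSi, L-glutamine and bicarbonate; 1×10^4 cells/well treated 72 h at 37 °C, 5% CO2; resazurin viability read fluorimetrically (ex 550, em 590 nm). Five 4-fold dilutions from a 64 µM top concentration; IC50 derived from % viability reduction vs untreated wells; tamoxifen as reference.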

[2] = system: Trypanosoma brucei; assay: Antitrypanosomal activity against Trypanosoma brucei Squib 427 assessed as reduction in parasite growth incubated for 72 hrs by resazurin dye based fluorimetric analysis; assay type: functional, organism-based; settings: Squib 427, 72 h
[3] = Metabolic stability in human microsomes assessed as compound remaining at 5 uM incubated for 30 mins by UPLC-MS/MS analysis; assay type: ADME, Microsome; settings: for Stability: 0.5 h, 5 µM
Summary of the method: (§1)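 Compound at 5 µM incubated with 0.5 mg/mL male liver microsomes in potassium phosphate buffer, started with 1 mM NADPH (CYP phase I). Aliquots quenched in cold acetonitrile containing tolbutamide, centrifuged at 4 °C, supernatant analysed by LC-MS. Results given as % parent remaining relative to time 0; mean of at least two experiments; diclofenac as control.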

[4] = target: 3',5'-cyclic-AMP phosphodiesterase 4D (Homo sapiens, UniProt Q08499); assay: Inhibition of human PDE4D2 expressed in Escherichia coli BL21 (DE3) using cAMP as substrate by PDELight HTS cAMP phosphodiesterase Kit based
Summary of the method: (§2)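 Recombinant catalytic domains, His-tag purified, then ion exchange and size exclusion, were tested with the PDELight HTS cAMP kit in stimulation buffer (50 mM Hepes, 100 mM NaCl, 10 mM MgCl2, 0.5 mM EDTA, 0.05 mg/ml BSA, pH 7.5). Dose-response curves gave Ki, expressed as pKi = −log10(Ki ÷ 1000000).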

[5] = target: T1, Class 1 phosphodiesterase PDEB1 (Trypanosoma brucei, UniProt Q8WQX9); assay: Inhibition of Trypanosoma brucei PDEB1 (565 to 918 residues) expressed in Escherichia coli BL21 (DE3) using cAMP as substrate by PDELight HTS cAMP phosphodiesterase Kit based; summary of the method: as §2
T1 sequence (Q8WQX9 whole entry): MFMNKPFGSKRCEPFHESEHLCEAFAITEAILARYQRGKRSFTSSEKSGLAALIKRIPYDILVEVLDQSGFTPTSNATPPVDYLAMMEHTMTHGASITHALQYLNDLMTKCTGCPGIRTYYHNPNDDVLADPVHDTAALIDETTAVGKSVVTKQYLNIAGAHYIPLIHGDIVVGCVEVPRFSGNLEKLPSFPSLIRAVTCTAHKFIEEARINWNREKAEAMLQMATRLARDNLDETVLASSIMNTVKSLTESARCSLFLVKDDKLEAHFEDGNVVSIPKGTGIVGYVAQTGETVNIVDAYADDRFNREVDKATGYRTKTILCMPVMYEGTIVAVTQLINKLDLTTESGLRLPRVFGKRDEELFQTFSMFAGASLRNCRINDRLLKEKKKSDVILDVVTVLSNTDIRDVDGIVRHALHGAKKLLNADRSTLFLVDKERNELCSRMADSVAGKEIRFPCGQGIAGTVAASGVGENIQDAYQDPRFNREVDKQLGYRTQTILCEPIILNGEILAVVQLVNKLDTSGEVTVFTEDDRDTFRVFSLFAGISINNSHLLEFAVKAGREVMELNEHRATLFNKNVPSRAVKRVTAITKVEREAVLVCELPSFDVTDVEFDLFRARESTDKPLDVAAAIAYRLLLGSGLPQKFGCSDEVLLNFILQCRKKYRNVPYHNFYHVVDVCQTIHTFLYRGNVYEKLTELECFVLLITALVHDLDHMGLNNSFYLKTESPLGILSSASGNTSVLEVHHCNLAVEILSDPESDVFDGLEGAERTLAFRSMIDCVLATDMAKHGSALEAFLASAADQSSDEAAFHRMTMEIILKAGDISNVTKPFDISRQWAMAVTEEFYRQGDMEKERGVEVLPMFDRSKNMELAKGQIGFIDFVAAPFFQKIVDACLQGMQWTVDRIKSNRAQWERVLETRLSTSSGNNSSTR

[6] = Metabolic stability in mouse microsomes assessed as compound remaining at 5 uM incubated for 30 mins by UPLC-MS/MS analysis; assay type: ADME, Microsome; settings: for remaining at 0.5 h, 5 µM: read-out: Stability; for Stability: 0.5 h, 5 µM; summary of the method: as §1

3',5'-cyclic-AMP phosphodiesterase 4D, sequence (Q08499 whole entry, the tested form may be a part): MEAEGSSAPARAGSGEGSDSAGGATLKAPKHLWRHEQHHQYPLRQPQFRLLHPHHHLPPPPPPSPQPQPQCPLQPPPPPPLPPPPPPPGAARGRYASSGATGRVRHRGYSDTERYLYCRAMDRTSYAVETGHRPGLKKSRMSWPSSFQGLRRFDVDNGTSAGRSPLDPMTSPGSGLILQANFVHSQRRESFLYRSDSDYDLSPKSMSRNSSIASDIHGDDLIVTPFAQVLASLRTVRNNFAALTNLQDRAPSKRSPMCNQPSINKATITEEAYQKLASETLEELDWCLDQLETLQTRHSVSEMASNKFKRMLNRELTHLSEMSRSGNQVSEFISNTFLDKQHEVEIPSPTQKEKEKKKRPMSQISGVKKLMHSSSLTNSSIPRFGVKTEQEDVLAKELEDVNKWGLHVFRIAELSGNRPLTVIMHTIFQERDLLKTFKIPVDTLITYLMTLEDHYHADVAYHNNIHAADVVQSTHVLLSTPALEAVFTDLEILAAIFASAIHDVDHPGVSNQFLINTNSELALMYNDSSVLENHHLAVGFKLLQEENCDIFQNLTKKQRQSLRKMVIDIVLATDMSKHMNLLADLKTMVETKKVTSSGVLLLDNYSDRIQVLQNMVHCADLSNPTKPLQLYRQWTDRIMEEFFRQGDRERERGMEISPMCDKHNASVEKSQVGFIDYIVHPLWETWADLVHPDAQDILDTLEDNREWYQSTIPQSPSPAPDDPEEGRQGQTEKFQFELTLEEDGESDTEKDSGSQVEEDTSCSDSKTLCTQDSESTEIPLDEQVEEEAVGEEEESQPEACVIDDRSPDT

Row | SMILES | IC50 [2] [nM] | Stability [3] | Ki [4] [nM] | Ki [5] [nM] | remaining at 0.5 h, 5 µM [6] [%] | Stability [6] | remaining at 0.5 h, 5 µM ([3]; read-out: Stability) [%] | IC50 [1] [nM]
1 | COc1ccc(C2=NN(C3CCN(C(=O)CN4C(=O)CC(C)(C)CC4=O)CC3)C(=O)[C@@H]3CCCC[C@H]23)cc1OC | 1950 | Stable | 0.162 | 85.1 | – | Stable | – | 56200
2 | O=C(CN1C(=O)CC2(CCCCC2)CC1=O)N1CCC(N2N=C(c3ccc(F)c(F)c3)[C@H]3CCCC[C@H]3C2=O)CC1 | 7590 | Stable | – | > 6920 | – | Stable | – | 64600
3 | O=C1[C@@H]2CC=CC[C@@H]2C(c2ccc(F)c(F)c2)=NN1C1CCN(c2ncnc3ccsc23)CC1 | 13200 | Stable | – | > 5620 | – | Stable | – | 38000
4 | CC1(C)CC(=O)N(CC(=O)N2CCC(N3N=C(c4ccc(OC(F)F)c(OC(F)F)c4)[C@H]4CCCC[C@H]4C3=O)CC2)C(=O)C1 | 6460 | Stable | – | > 1580 | – | Stable | – | 64600
5 | O=C1[C@@H]2CC=CC[C@@H]2C(c2ccc(OC(F)F)c(OC(F)F)c2)=NN1C1CCN(c2ncnc3ccsc23)CC1 | 6760 | Stable | – | > 2140 | – | Stable | – | 64600
6 | O=C(CN1C(=O)CC2(CCCCC2)CC1=O)N1CCC(N2N=C(c3ccc(F)c(F)c3)[C@H]3CC=CC[C@H]3C2=O)CC1 (relative stereo) | 33100 | Stable | – | > 4570 | – | Stable | – | 64600
7 | Nc1nc(N2CCC(N3N=C(c4ccc(F)cc4)[C@H]4CC=CC[C@H]4C3=O)CC2)c2ccsc2n1 (relative stereo) | 2090 | Stable | – | > 9330 | – | Stable | – | 64600

More lines, main results first:

Row | IC50 [2] [nM] | Stability [3] | Ki [4] [nM] | Ki [5] [nM] | remaining at 0.5 h, 5 µM [6] [%] | Stability [6] | remaining at 0.5 h, 5 µM ([3]; read-out: Stability) [%] | SMILES | IC50 [1] [nM]
8 | 447 | Stable | 0.123 | 43.7 | 6.7 | – | – | COc1ccc(C2=NN(C3CCN(C(=O)CN4C(=O)CC(C)(C)CC4=O)CC3)C(=O)[C@@H]3CC=CC[C@H]23)cc1OC | 44700
9 | 479 | Stable | 0.155 | 30.9 | – | Stable | – | COc1ccc(C2=NN(C3CCN(C(=O)CN4C(=O)CC5(CCCCC5)CC4=O)CC3)C(=O)[C@@H]3CC=CC[C@H]23)cc1OC | 31600
10 | 1150 | Stable | 0.851 | 91.2 | – | Stable | – | COc1ccc(C2=NN(C3CN(C(=O)CN4C(=O)CC5(CCCCC5)CC4=O)C3)C(=O)[C@@H]3CC=CC[C@H]23)cc1OC | 64600
11 | 1780 | Stable | 0.676 | 339 | – | Stable | – | COc1ccc(C2=NN(C3CCN(c4nc(N)c5sccc5n4)CC3)C(=O)[C@@H]3CC=CC[C@H]23)cc1OC | 64600
12 | 1860 | – | 0.0617 | 20.9 | 43 | – | 89 | COc1ccc(C2=NN(C3CCN(C(=O)CN4C(=O)CCC4=O)CC3)C(=O)[C@@H]3CC=CC[C@H]23)cc1OC | 64600
13 | 1910 | Stable | – | > 8320 | – | Stable | – | Nc1nc(N2CCC(N3N=C(c4ccc(F)c(F)c4)[C@H]4CC=CC[C@H]4C3=O)CC2)c2ccsc2n1 (relative stereo) | 64600
